The source made the active and inactive calls. The rule behind the calls is not given here.

The target of assay [1] is T1, von Hippel-Lindau disease tumor suppressor/Mitogen-activated protein kinase kinase kinase 11 (Homo sapiens, UniProt Q16584+P40337). In words: PROTAC activity at VHL/DOX-inducible MLK3 (unknown origin) overexpressed in human HCC1806 cells assessed as protein degradation at 0.5 uM measured after 24 hrs by shotgun proteomic analysis. The class given is cell-based. A digest of the protocol: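 HCC1806 cells with DOX-inducible MLK3 were seeded at 150 000/well and induced with DOX for 24 h, then treated with 0.5 μM PROTAC or DMSO for 24 h. Total lysates were chloroform/methanol precipitated, reduced and alkylated with TCEP/CAA, and trypsin-digested at 37 °C overnight. Shotgun LC-MS/MS followed, with log2 fold change and t-test p-values (n = 3).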

The subject of assay [2] is MCF7. In words: Effect on cell cycle in human MCF7 cells at 1 uM measured after 48 hrs by PI staining based flow cytometry. The class given is functional. The method in brief: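 Cells seeded at 50 000/well, exposed to 1 μM PROTAC or DMSO for 48 h, trypsinized, fixed in ice-cold methanol and held at –20 °C; next day stained with PI/RNase solution and read by flow cytometry. Two independent experiments.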

Assay [3] in a line: PROTAC activity at IAP/MLK1 in human MCF7 cells assessed as protein degradation at 1 uM incubated for 24 hrs by immunoblot analysis.
For assay [4], the target named is T2, von Hippel-Lindau disease tumor suppressor/Mitogen-activated protein kinase kinase kinase 9 (Homo sapiens) (UniProt P80192+P40337). In words: PROTAC activity at IAP/MLK1 in human MDA-MB-468 cells assessed as protein degradation at 1 uM incubated for 24 hrs by immunoblot analysis. The class given is cell-based. The method in brief: (§1)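 Endogenous MLK1, MLK2 or MLK4 levels in MCF-7 and MDA-MB-468 cells. Cells were grown in high-glucose DMEM with 10% FBS, seeded at 100 000 cells/well and treated the next day for 24 h, with DMSO as control. Lysis was in RIPA with protease inhibitor, followed by 10% SDS-PAGE, nitrocellulose transfer and ECL immunoblot with GAPDH or β-actin as loading control.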

Assay [5] has as its target T2, von Hippel-Lindau disease tumor suppressor/Mitogen-activated protein kinase kinase kinase 9 (Homo sapiens). As to the kind of experiment: PROTAC activity at VHL/MLK1 in human MDA-MB-468 cells assessed as protein degradation at 1 uM incubated for 24 hrs by immunoblot analysis. It is filed as cell-based. The method in brief: as §1
(Immunoblotting shows a protein as a band on a membrane.)

In assay [6] the test system is MCF7. In words: Induction of apoptosis in human MCF7 cells at 1 uM measured after 48 hrs by Annexin V-FITC/PI staining based flow cytometry. It is filed as functional, cell-based. A digest of the protocol: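 Cells seeded at 50 000/well, treated 48 h with 1 μM PROTAC or DMSO; cells plus supernatant stained with Alexa Fluor488 Annexin V for 30 min at room temperature in the dark, PI added 5 min before flow cytometry. At least three repeats.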
For orientation: A flow cytometer gives signals particle by particle.

Assay [7] relates to MCF7. In words: Inhibition of colony formation in human MCF7 cells at 1 uM incubated for 15 days by crystal violet staining based analysis. Conditions: time 15.0 day. It is filed as functional, cell-based. The method in brief:
(§2)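 5000 cells per 6 cm plate in triplicate with 1 μM PROTAC or DMSO, medium changed every 5 days; colonies stained with crystal violet after 14–15 days. Three independent experiments, mean ± SD, unpaired t-test against control.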

The test system of assay [8] is MDA-MB-468. As to the kind of experiment: Inhibition of cell migration in human MDA-MB-468 cells at 1 uM incubated for 24 hrs by transwell assay. It is filed as functional, cell-based. The method in brief:
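Boyden inserts, 8 μm pores: 200 000 cells in serum-free DMEM with 1 μM PROTAC or DMSO, 20% FBS DMEM below as chemoattractant, 24 h at 37 °C, 5% CO2. Migrated cells fixed, crystal violet stained and counted by image analysis; at least three repeats.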

Assay [9] has as its target T1, von Hippel-Lindau disease tumor suppressor/Mitogen-activated protein kinase kinase kinase 11. In words: PROTAC activity at VHL/MLK3 in human MCF7 cells assessed as protein degradation at 1 uM by Western blot analysis. The conditions noted are these: time 4-48 hrs, TDE = time-dependent effect. It is filed as cell-based.
The target is the same in assay [10]. As to the kind of experiment: PROTAC activity at VHL/MLK3 in human MDA-MB-468 cells assessed as protein degradation at 1 uM by Western blot analysis. Conditions: time 4-48 hrs, TDE = time-dependent effect. The class given is cell-based.
Assay [11] has the same target. In words: PROTAC activity at VHL/MLK3 in human MDA-MB-468 cells assessed as protein degradation at 1 uM measured after 24 hrs by immunoblot analysis.
The target is the same in assay [12]. As to the kind of experiment: PROTAC activity at VHL/MLK3 in human MCF7 cells assessed as protein degradation measured after 4 to 48 hrs by Western blot analysis. It is filed as cell-based. The conditions noted are these: dose 1.0 µM, time 4-48 hrs. The method in brief:
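MCF-7 and MDA-MB-468 cells were seeded at 100 000/well and treated with 1 μM PROTAC for 4–48 h, with DMSO as control. MLK3 was quantified by immunoblot as percent remaining, and t1/2 of degradation was derived from the time course.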

Assay [13] shares this target. As to the kind of experiment: PROTAC activity at VHL/MLK3 in human MDA-MB-468 cells assessed as protein degradation at 1 uM measured after 24 hrs by immunoblot analysis. The class given is cell-based. The method in brief: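 MCF-7 and MDA-MB-468 cells were treated for 24 h across 0.1–5 μM, with DMSO as control. MLK3 was immunoblotted and quantified as percent remaining versus concentration, from which DC50 and Dmax were derived.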

Assay [14] relates to MDA-MB-468. In words: Inhibition of colony formation in human MDA-MB-468 cells harboring siMLK3 by crystal violet staining based analysis. The class given is functional, cell-based. A digest of the protocol:
(§3)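 MCF-7 or MDA-MB-468 seeded at 10 000 cells/well, transfected next day with MAP3K11 SMARTpool siRNA or nontargeting control siRNA; crystal violet staining 7 days after transfection. Knockdown confirmed by immunoblot.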

Assay [15] has as its target T1, von Hippel-Lindau disease tumor suppressor/Mitogen-activated protein kinase kinase kinase 11. In words: PROTAC activity at VHL/MLK3 in human MCF7 cells assessed as protein degradation at 0.1 to 5 uM measured after 24 hrs by Western blot analysis relative to control. The conditions noted are these: dose 0.1-5 µM. The class given is cell-based. A digest of the protocol: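 Endogenous MLK3: cells seeded at 100 000/well, treated next day for 24 h with PROTAC at 0.1–5 μM, DMSO control; immunoblot with GAPDH or β-actin loading control. Remaining MLK3 percentage plotted against concentration to derive DC50 and Dmax.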

Assay [16] relates to MCF7. In words: Effect on ERK pathway in human MCF7 cells at 1 uM measured after 24 hrs by immunoblot analysis. It is filed as functional, cell-based.
Assay [17] has as its target T1, von Hippel-Lindau disease tumor suppressor/Mitogen-activated protein kinase kinase kinase 11. In words: PROTAC activity at VHL/DOX-inducible MLK3 (unknown origin) overexpressed in carfilzomib-treated human HCC1806 cells assessed as protein degradation at 0.25 to 1 uM measured after 7 hrs by immunoblot analysis. Conditions: dose 0.25-1 µM. The class given is cell-based. The method in brief: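 HCC1806 cells with DOX-inducible MLK3 were induced with 1 μg/mL DOX for 24 h. They were pretreated with 1 μM carfilzomib (proteasome inhibitor) for 1 h, then with PROTAC at 0.25–1 μM for 7 h, with DMSO as control. MLK3 was assessed by ECL immunoblot.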

Assay [18] deals with MCF7. As to the kind of experiment: Inhibition of colony formation in human MCF7 cells harboring siMLK3 by crystal violet staining based analysis. The class given is functional, cell-based. The method in brief: as §3
Assay [19] deals with MDA-MB-468. As to the kind of experiment: Inhibition of colony formation in human MDA-MB-468 cells at 1 uM incubated for 15 days by crystal violet staining based analysis. It is filed as functional, cell-based. Conditions: time 15.0 day. The method in brief: as §2
The target of assay [20] is von Hippel-Lindau disease tumor suppressor/Mitogen-activated protein kinase kinase kinase 21 (Homo sapiens) (UniProt P40337+Q5TCX8). In words: PROTAC activity at VHL/MLK4 in human MCF7 cells assessed as protein degradation at 1 uM incubated for 24 hrs by immunoblot analysis. The class given is cell-based. The method in brief:
as §1

T1 sequence (P40337 whole entry, looked up): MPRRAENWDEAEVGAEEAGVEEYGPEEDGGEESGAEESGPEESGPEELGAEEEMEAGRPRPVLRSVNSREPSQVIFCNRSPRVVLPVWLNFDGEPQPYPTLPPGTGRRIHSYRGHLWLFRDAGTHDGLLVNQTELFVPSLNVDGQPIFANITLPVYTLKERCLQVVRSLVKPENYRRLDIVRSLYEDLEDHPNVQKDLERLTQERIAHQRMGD
T1 sequence (Q16584 whole entry, looked up): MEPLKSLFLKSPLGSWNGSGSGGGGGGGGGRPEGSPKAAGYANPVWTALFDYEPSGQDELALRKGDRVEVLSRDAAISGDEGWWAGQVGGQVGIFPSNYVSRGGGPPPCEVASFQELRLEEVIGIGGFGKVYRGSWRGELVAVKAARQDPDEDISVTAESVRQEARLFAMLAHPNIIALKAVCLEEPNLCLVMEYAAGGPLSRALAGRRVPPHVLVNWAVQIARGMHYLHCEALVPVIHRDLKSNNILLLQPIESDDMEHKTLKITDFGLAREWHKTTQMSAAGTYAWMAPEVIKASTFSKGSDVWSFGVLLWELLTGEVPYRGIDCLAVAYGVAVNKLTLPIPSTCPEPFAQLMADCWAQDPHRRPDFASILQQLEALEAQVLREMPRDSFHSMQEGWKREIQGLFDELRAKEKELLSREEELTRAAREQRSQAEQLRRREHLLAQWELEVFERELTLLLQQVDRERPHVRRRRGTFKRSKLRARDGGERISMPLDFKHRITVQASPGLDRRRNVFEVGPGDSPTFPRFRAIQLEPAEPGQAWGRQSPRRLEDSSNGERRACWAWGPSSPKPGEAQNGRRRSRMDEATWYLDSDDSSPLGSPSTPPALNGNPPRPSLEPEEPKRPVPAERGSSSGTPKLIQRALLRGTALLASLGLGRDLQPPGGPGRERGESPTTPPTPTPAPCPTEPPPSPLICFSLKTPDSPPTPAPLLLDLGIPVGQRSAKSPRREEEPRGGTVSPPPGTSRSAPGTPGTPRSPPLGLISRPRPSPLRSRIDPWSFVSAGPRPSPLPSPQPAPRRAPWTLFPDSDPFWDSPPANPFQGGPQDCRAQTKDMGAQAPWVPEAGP
T2 sequence (P40337 whole entry, looked up): as the sequence (P40337 whole entry, looked up) above
T2 sequence (P80192 whole entry, looked up): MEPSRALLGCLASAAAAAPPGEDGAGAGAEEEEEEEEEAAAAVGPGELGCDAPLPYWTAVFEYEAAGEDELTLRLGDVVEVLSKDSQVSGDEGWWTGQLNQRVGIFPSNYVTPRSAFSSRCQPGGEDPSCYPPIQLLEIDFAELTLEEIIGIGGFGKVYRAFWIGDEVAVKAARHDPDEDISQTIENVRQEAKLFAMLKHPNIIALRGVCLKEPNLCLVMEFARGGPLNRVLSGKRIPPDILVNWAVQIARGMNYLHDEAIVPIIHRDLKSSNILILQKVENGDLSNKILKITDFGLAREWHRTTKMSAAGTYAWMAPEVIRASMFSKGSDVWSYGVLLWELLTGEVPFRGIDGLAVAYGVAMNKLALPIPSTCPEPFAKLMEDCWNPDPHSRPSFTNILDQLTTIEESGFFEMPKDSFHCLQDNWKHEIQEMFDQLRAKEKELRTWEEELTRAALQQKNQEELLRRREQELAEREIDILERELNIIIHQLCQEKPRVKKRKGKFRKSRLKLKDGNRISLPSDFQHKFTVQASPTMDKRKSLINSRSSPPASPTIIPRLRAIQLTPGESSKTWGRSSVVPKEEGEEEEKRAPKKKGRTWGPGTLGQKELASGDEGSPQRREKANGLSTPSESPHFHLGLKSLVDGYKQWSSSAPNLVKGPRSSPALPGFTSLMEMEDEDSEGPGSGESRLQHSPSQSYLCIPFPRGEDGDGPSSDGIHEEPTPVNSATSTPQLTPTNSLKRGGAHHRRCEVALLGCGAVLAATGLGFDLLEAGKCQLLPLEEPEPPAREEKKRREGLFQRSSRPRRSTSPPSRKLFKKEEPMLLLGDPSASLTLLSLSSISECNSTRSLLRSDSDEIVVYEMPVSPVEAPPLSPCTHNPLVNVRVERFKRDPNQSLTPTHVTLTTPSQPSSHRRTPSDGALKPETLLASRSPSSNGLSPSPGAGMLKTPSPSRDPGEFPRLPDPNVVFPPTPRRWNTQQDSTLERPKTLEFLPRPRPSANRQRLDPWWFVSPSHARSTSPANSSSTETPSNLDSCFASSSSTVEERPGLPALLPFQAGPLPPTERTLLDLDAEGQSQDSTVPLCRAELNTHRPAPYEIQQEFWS
Chain of von Hippel-Lindau disease tumor suppressor/Mitogen-activated protein kinase kinase kinase 21 (Homo sapiens) (P40337 whole entry, looked up): as the sequence (P40337 whole entry, looked up) above
Chain of von Hippel-Lindau disease tumor suppressor/Mitogen-activated protein kinase kinase kinase 21 (Homo sapiens) (Q5TCX8 whole entry, looked up): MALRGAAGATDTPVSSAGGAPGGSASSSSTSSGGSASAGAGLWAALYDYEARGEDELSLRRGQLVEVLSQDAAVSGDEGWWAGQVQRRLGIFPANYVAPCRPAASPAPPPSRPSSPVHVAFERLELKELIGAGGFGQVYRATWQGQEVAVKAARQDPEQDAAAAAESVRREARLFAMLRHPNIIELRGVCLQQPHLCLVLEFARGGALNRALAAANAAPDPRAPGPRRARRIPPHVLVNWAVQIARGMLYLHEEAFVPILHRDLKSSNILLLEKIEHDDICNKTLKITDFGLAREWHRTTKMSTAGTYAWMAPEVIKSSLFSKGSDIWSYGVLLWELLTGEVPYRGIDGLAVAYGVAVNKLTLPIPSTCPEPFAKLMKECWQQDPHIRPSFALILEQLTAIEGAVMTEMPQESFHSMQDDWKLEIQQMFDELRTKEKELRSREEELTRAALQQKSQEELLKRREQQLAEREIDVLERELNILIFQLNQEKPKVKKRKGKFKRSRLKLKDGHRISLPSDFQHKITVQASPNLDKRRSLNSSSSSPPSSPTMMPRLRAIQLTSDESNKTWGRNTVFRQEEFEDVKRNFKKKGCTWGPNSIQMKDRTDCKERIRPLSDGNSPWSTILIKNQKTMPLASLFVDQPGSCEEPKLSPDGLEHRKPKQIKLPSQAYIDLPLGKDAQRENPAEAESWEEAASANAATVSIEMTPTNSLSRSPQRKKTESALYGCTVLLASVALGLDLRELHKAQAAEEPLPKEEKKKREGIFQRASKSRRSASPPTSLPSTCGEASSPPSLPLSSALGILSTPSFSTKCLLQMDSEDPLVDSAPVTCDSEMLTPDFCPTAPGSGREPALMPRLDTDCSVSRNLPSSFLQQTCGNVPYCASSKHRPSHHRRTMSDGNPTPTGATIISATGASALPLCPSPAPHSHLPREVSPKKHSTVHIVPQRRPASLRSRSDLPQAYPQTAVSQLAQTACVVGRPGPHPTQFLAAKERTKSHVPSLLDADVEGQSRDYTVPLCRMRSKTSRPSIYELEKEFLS

The Emax is the size of the effect at its maximum, as opposed to the concentration needed. Consider `CCSCc1ccc2c(c1)c1c3c(c4c5cc(CSCC)ccc5n5c4c1n2[C@H]1C[C@](O)(C(=O)NCCOCCOCCOCC(=O)N[C@H](C(=O)N2C[C@H](O)C[C@H]2C(=O)N[C@@H](C)c2ccc(-c4scnc4C)cc2)C(C)(C)C)[C@]5(C)O1)CNC3=O`, for which the outcome in assay [1], in [11] and in assay [13] was Active. Also, the result (in the assay on MCF7 [2]; in [3]; in assay [4]; in assay [5]; in the assay on MCF7 [6]; with MCF7 [16]) was inactive. In addition, the result in assay [17] and in [20] was inactive. The inhibition entry in the assay on MCF7 [7] and in the assay with MCF7 [18] was “inactive” each time. In addition, the inhibition result in the assay with MDA-MB-468 [8], in the assay with MDA-MB-468 [14] and in the assay with MDA-MB-468 [19] was “Active” throughout. Moreover, the Activity result is “Tde” in assay [9], “Tde” in assay [10] and “Dose-Dependent Effect” in assay [12]. In addition, the Emax in assay [15] turned out to be 77%.

Source of the values: ChEMBL document CHEMBL5579886, “Selective Degradation of MLK3 by a Novel CEP1347-VHL-02 PROTAC Compound Limits the Oncogenic Potential of TNBC” (J Med Chem, 2024).
